Reference: ChEMBL document CHEMBL3877276, “Design, synthesis, and biological evaluation of cyclic-indole derivatives as anti-tumor agents via the inhibition of tubulin polymerization” (Eur J Med Chem, 2017)
Calls of active or inactive are those of the source. The rule behind the calls is not given here.

Columns and labels:
[1] = Antiproliferative activity against human HeLa cells measured after 48 hrs by MTT assay; format: functional, cell-based
[2] = Antiproliferative activity against human LoVo cells measured after 48 hrs by MTT assay; format: functional, cell-based
[3] = Antiproliferative activity against human PC3 cells measured after 48 hrs by MTT assay; format: functional, cell-based; details: PC-3, 48 h
[4] = Antiproliferative activity against human Bel7402 cells measured after 48 hrs by MTT assay; format: functional, cell-based; details: Bel-7402, 48 h
[5] = Inhibition of porcine brain tubulin polymerization measured every 60 secs for 90 mins by fluorescence assay; parameters: species or system Sus scrofa
In short: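 Porcine brain tubulin in a fluorescence kit. Reaction mix: 80.0 mM PIPES sesquisodium (pH 6.9), 2.0 mM MgCl2, 0.5 mM EGTA, 1 mM GTP, 10.2% glycerol. Compound added and mix pre-warmed 1 min at 37 °C, then tubulin added to start. Fluorescence (ex 340, em 410 nm) read every 60 s for 90 min. IC50 from area under curve, three independent experiments.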

[6] = Antiproliferative activity against human A549 cells measured after 48 hrs by MTT assay; format: functional, cell-based; details: A549, 48 h
[7] = Antiproliferative activity against human MCF7 cells measured after 48 hrs by MTT assay; format: functional, cell-based; details: MCF7, 48 h
[8] = Selectivity ratio of IC50 for human MCF10A cells to IC50 for human A549 cells; format: ADME, cell-based; details: MCF10A cells versus A549 cells, read-out: Ratio IC50
In short: (§1)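 Ratio = IC50 in the normal line (HUVEC quiescent in 0.5% fetal calf serum without growth factor, MCF-10A, BJ or HLF) divided by IC50 in A549.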

[9] = test system: A549; assay: Induction of apoptosis in human A549 cells assessed as late and early apoptotic cells at 10 nM measured after 48 hrs by Annexin-V-FITC/propidium iodide staining based flow cytometry (reference value: 0.63 %); format: functional
In short: (§2)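 A549 seeded at 3×10^5 cells/well and treated at 10, 20 or 50 nM for 24 or 48 h, then harvested. Annexin V-FITC in HEPES 10 mM/NaCl 140 mM/CaCl2 2.5 mM (pH 7.4) 15 min at room temperature, then PI 10 min. About 10,000 events by flow cytometry, quadrants scored as early or late apoptotic. Three repeats.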

[10] = Selectivity ratio of IC50 for HLF to IC50 for human A549 cells; format: ADME, cell-based; details: HLF versus A549 cells, read-out: Ratio IC50; in short: as §1
[11] = test system: A549; assay: Disruption of cellular microtubule network in human A549 cells measured after 12 hrs by Hochest 33342 staining based laser confocal microscopy; format: cell-based
[12] = Cell cycle arrest in human A549 cells assessed as reduction in G1 phase at 10 to 50 nM measured after 24 to 48 hrs by propidium iodide staining based flow cytometry; format: functional
In short: (§3)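 A549 seeded at 3×10^5 cells/well and treated 24 or 48 h. Trypsinized, fixed in 70% ethanol at 4 °C overnight, RNase A 37 °C 30 min, then PI 4 °C 30 min. DNA content of 10,000 events read by flow cytometry at 488 nm. Three repeats.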

[13] = Selectivity ratio of IC50 for HUVEC in presence of fetal calf serum and absence of growth factor to IC50 for human A549 cells; format: cell-based; details: HUVEC versus A549 cells, read-out: Ratio IC50; in short: as §1
[14] = Cell cycle arrest in human A549 cells assessed as accumulation at G2/M phase at 10 nM measured after 24 hrs by propidium iodide staining based flow cytometry relative to control; format: functional; in short: as §3
[15] = Cytotoxicity against HUVEC assessed as change in cell morphology at 20 nM in presence of fetal calf serum and absence of growth factor measured after 48 hrs by phase contrast microscopy; format: toxicity, cell-based; details: human, 0.02 µM
In short: (§4)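 A549 cells and quiescent HUVECs (0.5% fetal calf serum, no growth factor) treated at 20 and 200 nM for 48 h. Morphology (rounding, shrinkage, blebbing, detachment) inspected by microscopy.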

[16] = Selectivity ratio of IC50 for human BJ cells to IC50 for human A549 cells; format: ADME, cell-based; details: BJ cells versus A549 cells, read-out: Ratio IC50; in short: as §1
[17] = Antiproliferative activity against human BJ cells measured after 48 hrs by MTT assay; format: cell-based
In short: (§5)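 Cells in log phase plated at 5×10^3 cells/well, grown 24 h at 37 °C, 5% CO2, then exposed to a range of compound concentrations for 48 h. MTT (5 mg/mL stock) added, formazan dissolved in DMSO, absorbance read at 570 nm. IC50 from nonlinear regression, at least three independent experiments. Quiescent HUVECs kept in endothelial medium with 0.5% fetal calf serum, no growth factor.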

[18] = test system: A549; assay: Induction of apoptosis in human A549 cells by Annexin-V-FITC/propidium iodide staining based flow cytometry; format: functional, cell-based; in short: as §2
[19] = Cell cycle arrest in human A549 cells assessed as accumulation at G2/M phase at 25 nM measured after 24 hrs by propidium iodide staining based flow cytometry relative to control; format: functional; in short: as §3
[20] = Antiproliferative activity against human A2780 cells measured after 48 hrs by MTT assay; format: functional, cell-based; details: A2780, 48 h
[21] = test system: A549; assay: Disruption of cellular microtubule network in human A549 cells assessed as blockade of cell mitosis measured after 12 hrs by Hochest 33342 staining based laser confocal microscopy
[22] = test system: A549; assay: Induction of apoptosis in human A549 cells assessed as late and early apoptotic cells at 50 nM measured after 48 hrs by Annexin-V-FITC/propidium iodide staining based flow cytometry (reference value: 0.63 %); format: functional; in short: as §2
[23] = Cytotoxicity against HUVEC assessed as change in cell morphology at 200 nM in presence of fetal calf serum and absence of growth factor measured after 48 hrs by phase contrast microscopy; format: toxicity, cell-based; details: human, 0.2 µM; in short: as §4
[24] = Antiproliferative activity against HLF measured after 48 hrs by MTT assay; details: Homo sapiens; in short: as §5
[25] = test system: A549; assay: Induction of apoptosis in human A549 cells assessed as late and early apoptotic cells at 50 nM measured after 24 hrs by Annexin-V-FITC/propidium iodide staining based flow cytometry (reference value: 0.63 %); format: functional; in short: as §2
[26] = Antiproliferative activity against human MCF10A cells measured after 48 hrs by MTT assay; format: cell-based; details: MCF-10A; in short: as §5
[27] = test system: A549; assay: Induction of apoptosis in human A549 cells assessed as late and early apoptotic cells at 10 nM measured after 24 hrs by Annexin-V-FITC/propidium iodide staining based flow cytometry (reference value: 0.63 %); format: functional; in short: as §2
[28] = Cell cycle arrest in human A549 cells assessed as accumulation at G2/M phase at 50 nM measured after 24 hrs by propidium iodide staining based flow cytometry relative to control; format: functional; in short: as §3
[29] = test system: A549; assay: Induction of apoptosis in human A549 cells assessed as late and early apoptotic cells at 20 nM measured after 24 hrs by Annexin-V-FITC/propidium iodide staining based flow cytometry (reference value: 0.63 %); format: functional; in short: as §2
[30] = test system: A549; assay: Cytotoxicity against human A549 cells assessed as change in cell morphology at 20 to 200 nM measured after 48 hrs by phase contrast microscopy; format: functional, cell-based; in short: as §4
[31] = Antiproliferative activity against HUVEC in presence of fetal calf serum and absence of growth factor measured after 48 hrs by MTT assay; format: cell-based; details: Homo sapiens; in short: as §5
[32] = test system: A549; assay: Induction of apoptosis in human A549 cells assessed as late and early apoptotic cells at 20 nM measured after 48 hrs by Annexin-V-FITC/propidium iodide staining based flow cytometry (reference value: 0.63 %); format: functional; in short: as §2

COc1ccc(/C=C\c2cc(OC)c(OC)c(OC)c2)cc1O [COMBRETASTATIN A4]
IC50 [1]: 12 nM
IC50 [2]: 17 nM
IC50 [3]: 26 nM
IC50 [4]: 13 nM
IC50 [5]: 1120 nM
IC50 [6]: 10 nM
IC50 [7]: 29 nM

COc1cc(C2CCCCc3c2ccc2c3ccn2C)cc(OC)c1OC (stereo not given)
IC50 [1]: 56 nM
selectivity ratio [8]: 30.5
Activity [9]: 41.4%
IC50 [2]: 49 nM
IC50 [3]: 47 nM
selectivity ratio [10]: 76.1
Activity [11]: Active
Activity [12]: Active
selectivity ratio [13]: 9.68
Activity [14]: 41%
Activity [15]: Non-Toxic
selectivity ratio [16]: 55
IC50 [17]: 1210 nM
IC50 [4]: 39 nM
Activity [18]: Dose-dependent effect
Activity [19]: 55.1%
IC50 [20]: 37 nM
Activity [21]: Active
Activity [22]: 60.2%
IC50 [5]: 150 nM
IC50 [6]: 22 nM
Activity [23]: Toxic
IC50 [24]: 1670 nM
Activity [25]: 59.8%
IC50 [26]: 672 nM
Activity [27]: 22.8%
IC50 [7]: 51 nM
Activity [28]: 72.1%
Activity [29]: 39.6%
Activity [30]: Active
IC50 [31]: 213 nM
Activity [32]: 58.4%

COc1cc(C2=CCCCc3c2ccc2[nH]cc(C=O)c32)cc(OC)c1OC
IC50 [1]: 860 nM
IC50 [2]: 1130 nM
IC50 [3]: 950 nM
IC50 [4]: 1260 nM
IC50 [20]: 1020 nM
IC50 [6]: 470 nM
IC50 [7]: 2060 nM

CCn1ccc2c3c(ccc21)C(c1cc(OC)c(OC)c(OC)c1)=CCCC3
IC50 [1]: 61 nM
IC50 [2]: 39 nM
IC50 [3]: 85 nM
IC50 [4]: 66 nM
IC50 [20]: 32 nM
IC50 [6]: 56 nM
IC50 [7]: 79 nM

COc1cc(C2=CCCCc3c2ccc2c3CCN2C)cc(OC)c1OC
IC50 [1]: 45 nM
IC50 [2]: 79 nM
IC50 [3]: 77 nM
IC50 [4]: 61 nM
IC50 [20]: 69 nM
IC50 [5]: 1040 nM
IC50 [6]: 56 nM
IC50 [7]: 58 nM

COc1cc(C2=CCCCc3c2ccc2[nH]ccc32)cc(OC)c1OC
IC50 [1]: 790 nM
IC50 [2]: 520 nM
IC50 [3]: 980 nM
IC50 [4]: 620 nM
IC50 [20]: 1010 nM
IC50 [6]: 451 nM
IC50 [7]: 1560 nM

COc1cc(C2=CCCCc3c2ccc2c3ccn2C)cc(OC)c1OC
IC50 [1]: 56 nM
IC50 [2]: 47 nM
IC50 [3]: 93 nM
IC50 [4]: 78 nM
IC50 [20]: 44 nM
IC50 [5]: 580 nM
IC50 [6]: 49 nM
IC50 [7]: 69 nM

COC(=O)C(=O)c1cn(C)c2ccc3c(c12)CCCC=C3c1cc(OC)c(OC)c(OC)c1
IC50 [1]: > 10000 nM
IC50 [2]: > 10000 nM
IC50 [3]: > 10000 nM
IC50 [4]: > 10000 nM
IC50 [20]: > 10000 nM
IC50 [6]: > 10000 nM
IC50 [7]: > 10000 nM

COc1cc(C2=CCCCc3c2ccc2c3c(CO)cn2C)cc(OC)c1OC
IC50 [1]: 33 nM
IC50 [2]: 32 nM
IC50 [3]: 49 nM
IC50 [4]: 46 nM
IC50 [20]: 31 nM
IC50 [5]: 410 nM
IC50 [6]: 43 nM
IC50 [7]: 63 nM

COc1cc(C2=CCc3c2ccc2c3ccn2C)cc(OC)c1OC
IC50 [1]: 326 nM
IC50 [2]: 297 nM
IC50 [3]: 412 nM
IC50 [4]: 561 nM
IC50 [20]: 186 nM
IC50 [6]: 149 nM
IC50 [7]: 449 nM

CCCn1ccc2c3c(ccc21)C(c1cc(OC)c(OC)c(OC)c1)=CCCC3
IC50 [1]: 600 nM
IC50 [2]: 690 nM
IC50 [3]: 690 nM
IC50 [4]: 480 nM
IC50 [20]: 240 nM
IC50 [6]: 520 nM
IC50 [7]: 780 nM

COc1cc(C2=CCCCc3c2ccc2c3CCN2)cc(OC)c1OC
IC50 [1]: 701 nM
IC50 [2]: 1120 nM
IC50 [3]: 741 nM
IC50 [4]: 797 nM
IC50 [20]: 597 nM
IC50 [6]: 312 nM
IC50 [7]: 812 nM

COc1cc(C2=CCCCc3c2ccc2c3c(C=O)cn2C)cc(OC)c1OC
IC50 [1]: 41 nM
IC50 [2]: 52 nM
IC50 [3]: 31 nM
IC50 [4]: 49 nM
IC50 [20]: 33 nM
IC50 [5]: 470 nM
IC50 [6]: 29 nM
IC50 [7]: 59 nM
